Bioassay records deposited in PubChem BioAssay by The Scripps Research Institute Molecular Screening Center.
PAFAH1B3 FP inh: inhibitors of human PAFAH1B3; AID 492972; Q15102; hit rate 0.28% among 340,000; recombinant PAFAH1B3, FP-rhodamine probe, fluorescence polarization; inhibition, % at 3.39 µM;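 active = inhibition above the screen-wide average of all tested compounds plus 3 SD, cut at about 25% in these data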;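 also: 0% = enzyme with DMSO only and 100% = wells lacking PAFAH1B3 protein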
mABHD4 FP: ABHD4 (mouse) inhibition, primary FP screen; Q8VD66; purified mABHD4, FP-Rh probe fluorescence polarization; inhibition, % at 8.92 µM; hit rate 0.54% among 370,000;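 active = inhibition exceeding the mean over every tested compound plus 3 SD, cut at about 30% in these data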;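 also: 0% = plate median of compound wells and 100% = S159A mutant with DMSO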
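Test system: mouse ABHD4 enzyme, wild type. Reagent: FP-Rh fluorescent activity-based probe, added after compound pre-incubation. Timing: pre-incubation 45 min, probe exposure 60 min, at 25 °C. Technique: FP readout, ex 525 nm / em 598 nm. Benchmarks: high control S159A mutant with DMSO, low control median of compound wells.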
PAFAH1B2 inh: inhibitors of human PAFAH1B2 | recombinant PAFAH1B2, FP-rhodamine activity probe, fluorescence polarization | inhibition, % at 3.39 µM | hit rate 1.2% among 340,000 | AID 492953;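 active = inhibition above the mean of all tested compounds plus 3 SD, cut at about 24% in these data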;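 also: 0% = enzyme with DMSO and 100% = wells lacking PAFAH1B2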
HTRA1 inhibitor: HTRA1 (human) protease inhibition; Q92743; recombinant HTRA1, FP-rhodamine activity-based probe, fluorescence polarization; inhibition, % at 5.96 µM; hit rate 0.5% among 340,000; in the data active = inhibition above about 36%;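 also: 0% = enzyme with DMSO and 100% = wells lacking enzyme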
Target sequence (Q92743 whole entry, looked up): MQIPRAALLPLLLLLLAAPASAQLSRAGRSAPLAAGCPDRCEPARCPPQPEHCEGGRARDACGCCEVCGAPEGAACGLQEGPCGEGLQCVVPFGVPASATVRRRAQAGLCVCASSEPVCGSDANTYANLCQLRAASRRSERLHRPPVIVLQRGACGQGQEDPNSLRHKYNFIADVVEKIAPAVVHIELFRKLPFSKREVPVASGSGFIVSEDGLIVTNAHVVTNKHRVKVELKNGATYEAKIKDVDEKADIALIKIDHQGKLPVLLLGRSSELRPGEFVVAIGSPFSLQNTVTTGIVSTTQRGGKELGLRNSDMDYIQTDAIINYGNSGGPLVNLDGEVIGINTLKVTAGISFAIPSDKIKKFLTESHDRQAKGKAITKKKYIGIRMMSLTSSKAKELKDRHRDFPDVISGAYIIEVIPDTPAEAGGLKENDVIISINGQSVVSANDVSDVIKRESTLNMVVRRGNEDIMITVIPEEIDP
PAFAH2 FP inh: inhibitors of human PAFAH2; inhibition, % at 3.39 µM; Q99487; hit rate 0.99% among 340,000; recombinant PAFAH2, FP-rhodamine activity probe, fluorescence polarization;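 active = inhibition above the mean over all tested compounds plus 3 SD, cut at about 30% in these data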;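 also: inhibitors block probe labeling of enzyme so polarization drops; 0% = enzyme with DMSO and 100% = wells lacking PAFAH2 protein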
pPAFAH FP inh: inhibitors of human plasma PAF acetylhydrolase (pPAFAH); Q13093; recombinant pPAFAH, FP-rhodamine probe fluorescence polarization; inhibition, % at 3.39 µM; hit rate 1.5% among 330,000; AID 463082;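 active = inhibition above the mean inhibition across the screen plus 3 SD, cut at about 25% in these data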;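 also: inhibitors block binding of the rhodamine activity-based probe so polarization drops; 0% = enzyme with DMSO and 100% = wells lacking pPAFAH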
* = called active by the depositor; nt = no result shown. This is a sample that favours compounds with a hit; in the whole collection about 2.8% have one here.

SMILES | PAFAH1B3 FP inh | mABHD4 FP | PAFAH1B2 inh | HTRA1 inhibitor | PAFAH2 FP inh | pPAFAH FP inh
CCOc1cc(CNc2ccc(N(C)C)cc2)cc(Br)c1OCC(=O)NC(C)(C)C | 7.0 | -0.6 | 5.5 | 0.1 | 9.9 | 34.3*
Clc1ccc(Cn2c(/C=C/c3ccco3)nc3ccccc32)cc1 | -11.0 | -2.4 | -7.6 | -22.3 | -1.0 | 32.8*
O=C(CNS(=O)(=O)c1cc2ccccc2s1)N1CCN(c2ccccn2)CC1 | nt | 2.6 | nt | nt | nt | nt
CCCN1C(=O)/C(=C/c2c(NCCCOC(C)C)nc3c(C)cccn3c2=O)SC1=S | 4.1 | nt | -4.7 | -4.0 | -9.3 | -6.8
CC(C)(C)c1ccc(OCC(=O)NNC(=O)Nc2ccccc2)cc1 | 6.1 | 6.5 | 38.6* | 3.5 | -4.0 | 29.5*
CC(C)Oc1cccc(-c2n[nH]c(=S)n2N=Cc2ccc(OCc3ccccc3)cc2)c1 | nt | -10.6 | nt | nt | nt | nt
O=C(OC12CCCN(C1)/C(=C/c1cccnc1)C2)c1ccco1 (configuration not stated) | nt | 2.6 | nt | nt | nt | nt
CCc1ccc(-c2nc(CSCC(=O)N3CCN(c4ccccn4)CC3)c(C)o2)cc1 | 3.0 | 0.1 | 44.2* | -7.4 | -1.4 | 7.8
O=C(O)c1cc(-n2nnnc2SCc2ccc([N+](=O)[O-])cc2)ccc1Cl | 4.5 | -0.8 | 26.2* | 16.1 | 3.9 | 6.9
O=C(/C=C/c1ccc(Br)cc1)NC(=O)c1ccccc1O | 4.5 | -9.7 | -5.0 | 14.4 | 3.5 | -1.0
O=C(N1CCOCC1)C1(c2ccccc2)CCCCC1 | 9.7 | 7.1 | 28.2* | 3.4 | 7.0 | 4.7
COc1cc2c(cc1OC)C(c1cccc(OC)c1OC)CC(=O)N2 (configuration not stated) | -4.6 | -2.8 | 11.2 | 1.8 | -2.6 | 4.4
CCC(C)c1ccccc1NC(=O)COC(=O)c1ccc(N2CCCC2)c([N+](=O)[O-])c1 (configuration not stated) | 4.1 | 5.9 | -2.4 | -4.1 | 78.6* | 30.1*
COc1ccc(OC)c(Nc2nc(-c3cccs3)cs2)c1 | 4.4 | 26.8 | 10.1 | 9.8 | 14.3 | 21.0
CCCCCCn1ccc(=N)cc1 | -3.3 | -2.6 | -1.6 | -1.8 | 4.9 | 0.9
Cc1ccc(S(=O)(=O)NCCCCC(NC(=O)OC(C)(C)C)C(=O)O)cc1 (configuration not stated) (tested in a mixture with another compound) | -0.3 | -3.2 | 4.6 | -4.9 | -1.6 | 2.6
O=C(COC(=O)c1cccnc1Cl)NCc1cccs1 | -5.2 | -1.0 | 5.1 | 2.9 | 1.5 | 9.9
CCC(Sc1nc(-c2cccc(OC)c2)c(C#N)c(=O)[nH]1)C(=O)Nc1nnc(C(C)C)s1 (configuration not stated) | -4.3 | -1.6 | 35.5* | -13.2 | -0.4 | 0.4
COC(=O)Nc1ccc(S(=O)(=O)N2CCC(C)CC2)cc1 | -5.0 | -0.3 | 25.5* | 0.1 | 9.1 | -6.1
O=C1c2cccn2CC2Cc3ccccc3N12 (configuration not stated) | nt | 3.5 | nt | nt | nt | nt
Cc1ccccc1NS(=O)(=O)c1ccc(C(=O)N2CCN(c3ccccn3)CC2)cc1 | -3.9 | -5.1 | 2.5 | -1.5 | -0.9 | 26.4*
C=CCn1c(SCc2nc3sc(C(=O)O)c(C)c3c(=O)[nH]2)nnc1-c1ccc(C(C)(C)C)cc1 | 21.3 | -2.2 | 11.5 | -2.4 | 5.3 | 26.1*
CC(C)CC1=C/C(=C/c2ccc(-c3ccccc3)o2)C(=O)O1 | 1.8 | 18.9 | 0.5 | -19.7 | 26.8 | 29.1*
CC(C)(C)[C@H](NC(=O)c1cc(Cl)cc(Cl)c1)C(=O)N1CCC[C@H]1C(=O)N[C@H](C#N)CC(=O)O | nt | 3.2 | nt | nt | nt | nt
S=C(Nc1ccccc1Br)OCCN1CCCC12CCC(c1ccccc1)CC2 (configuration not stated) | nt | 5.2 | nt | nt | nt | nt
Cn1c(SCC(=O)Nc2ccc(S(=O)(=O)Nc3nccs3)cc2)nc2sc3c(c2c1=O)CCCC3 | nt | -57.8 | nt | nt | nt | nt
O=S1(=O)C=CCN1Cc1cn(Cc2ccc(C(F)(F)F)cc2)nn1 | nt | 1.3 | nt | nt | nt | nt
Cn1c(CCN2CCCC2)nc2cc(NS(=O)(=O)c3ccc(Cl)cc3)ccc21 | 2.3 | -5.9 | 28.1* | -4.8 | 4.8 | 10.4
CCC1CCc2c(sc(N)c2C(N)=O)C1 (configuration not stated) | 11.0 | 9.7 | -1.6 | -1.1 | 0.1 | 8.3
